Compounds with a hit are over-represented: about 4.2% of the library has one in this group of screens.
CHOP UPR activ: activators of apoptotic arm of unfolded protein response (CHOP); 330,000 compounds, 0.34% hits; AID 449763; CHO-CHOP luciferase reporter, UPR activation, luminescence; percent of tunicamycin response over DMSO baseline; activation, % at 10 µM;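 active = at 10 µM dose, activation of 40% or more, normalized to positive control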
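Assay system: CHO cells with stable CHOP pathway luciferase reporter; Buffer or medium: F12 plus 10% serum; Times: 16-18 h cell attachment, then 6 h compound exposure, 37 °C; Signal: luciferase luminescence; Read-out basis: percent activation relative to tunicamycin control; Control set: tunicamycin high control, DMSO low control.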
CHOP inh: inhibitors of CHOP induction in ER stress response; inhibition, % at 10 µM; CHO-K1 CHOP-promoter luciferase, tunicamycin-induced, 15-18 h; 220,000 compounds, 3.8% hits;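 active = compounds that reduced the stress-induced luciferase reporter signal by more than about 70% of percent inhibition, limit read from the data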
TMEM16A act: mouse TMEM16A channel activation, primary screen. Q8BHY3. HEK293 TMEM16A/YFP-H148Q/I152L, iodide quench fluorescence; stronger effect = lower value. B-score at 10 µM. 340,000 compounds, 0.3% hits. AID 623877;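 active = fluorescence-ratio B-score plate-corrected deviation score at least 3 library SD below zero, with starting fluorescence score within 5 deviations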;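 also: channel opened by trigger with iodide after compound preincubation; score built on the fluorescence ratio of max minus min over baseline; more negative score means more quench and so TMEM16A activation or potentiation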
ANO1 block: mouse TMEM16A channel inhibition, primary screen; normalized B-score (activity score, 25-100; higher = stronger inhibition) at 10 µM; HEK293 TMEM16A/YFP iodide influx fluorescence, ionomycin; 310,000 compounds, 1.2% hits;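 active = ratio plate-corrected score three or more library SD toward inhibition, starting fluorescence score within five deviations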;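 also: score derived from kinetic fluorescence span divided by baseline fluorescence per well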
Lipid droplet: hepatic lipid droplet formation modulation. AML12 mouse hepatocytes, oleate lipid droplets, BODIPY imaging. 240,000 compounds, 0.4% hits. inhibition, % at 6.5 µM;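 active = lipid droplet intensity inhibited by at least 50%, with more than 500 cells counted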
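Material – mouse AML12 hepatocyte cell line, fixed after treatment · Compound dosing – one dose, 6.5 µM compound · Times – compound with oleate, overnight · Measured by – Image-based BODIPY and DAPI two-channel analysis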
UPR XBP1 act: activators of adaptive arm of unfolded protein response (XBP1); CHO-XBP1 luciferase reporter, IRE1-XBP1 UPR activation, luminescence; percent of tunicamycin response, DMSO as zero; activation, % at 20 µM; 330,000 compounds, 0.33% hits; AID 463104;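 active = versus positive control, 20 µM dose yields 30% or more activation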
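Test system: CHO-XBP1 luciferase reporter cells | Buffer or medium: Serum-containing F12 medium, 10% FBS | Schedule: 6 h compound exposure at 37 °C, 5% CO2 | Detection: Steady-Glo luciferase glow luminescence, 10 min after reagent addition | Read-out basis: Activation, % of tunicamycin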
Each line names hits and unclear results; the compound was inactive in the other large screens.

Cc1ccc(OC/C(O)=C(\C#N)c2nc3ccccc3s2)cc1	ANO1 block 100
Cn1c(NCc2ccccc2)nc2c1c(=O)n(Cc1ccc(Br)cc1)c(=O)n2C	CHOP inh 72 (no result: Lipid droplet)
Cc1nn(CCCC(=O)Nc2cc(Oc3ccc(F)cc3)cc([N+](=O)[O-])c2)c(C)c1[N+](=O)[O-]	none
O=C(COC(=O)CCNS(=O)(=O)c1ccccc1)NC(=O)c1ccccc1	none (no result: CHOP inh, Lipid droplet)
CCCC(=O)OCCNc1cc(Sc2nccn2C)c2nonc2c1[N+](=O)[O-]	CHOP inh 108.4 (no result: CHOP UPR activ, UPR XBP1 act)
COc1cc(/C=C/C(=O)c2ccc(NS(=O)(=O)c3ccc(C)cc3)cc2)ccc1OC(F)F	none
O=C(NNC(=O)c1cc2ccccc2[nH]1)OCc1ccccc1	none (no result: CHOP inh, ANO1 block, Lipid droplet)
CCOC(=O)c1c(OCC)[nH]c2ccc(O)cc12	CHOP inh 72
Cc1ccc(-c2cc(C(=O)NCc3cnn(C)c3C)c3cc(Br)ccc3n2)cc1	CHOP inh 78 (no result: Lipid droplet)
Cc1ccc(N=Nc2ccc(O)c3ncccc23)cc1C	CHOP inh 92
Cc1nc(SCC(=O)NC(C)c2ccccc2)c2oc3ccccc3c2n1 (centres undefined)	none
COc1ccc([C@@H]2[C@@H]3C(=O)N(C(C)(C)C)C(=O)[C@@H]3[C@]3(C)C(=O)N(c4cccc(Br)c4)C(=O)N23)cc1	TMEM16A act -11 (no result: CHOP inh)
Cc1cccc(C(=O)Nc2cc(S(=O)(=O)N3CCOCC3)ccc2N2CCCCC2)c1	none (no result: CHOP inh, ANO1 block, Lipid droplet)
CCCCNC(=S)NNc1c(Cl)cc(Cl)cc1Cl	CHOP inh 82
CCOc1cccc(NC(=O)C2CC(=O)N(C)C(=Nc3cccc(F)c3)S2)c1 (centres undefined)	CHOP inh 91.3 (no result: Lipid droplet)
COC(=O)Cc1nnc(SCC(=O)Nc2ccccc2)c2ccccc12	none (no result: CHOP inh)
CCOC(=O)c1ccc(N=c2sc(C(=O)OC)cc(=O)n2CCCN2CCOCC2)cc1	none
CCN1CCN(CCNC(=O)c2ccc3c(c2)N(Cc2ccc(F)cc2)C(=O)/C(=C/c2ccccc2)S3)CC1	CHOP inh 106.6
Cc1cc(Br)ccc1NC(=O)CNC(=O)Cn1ncc(Cl)c(Cl)c1=O	CHOP inh 106
COc1ccc(CNC(=O)CN(C(=O)CCC(=O)Nc2nccs2)c2cccc(C)c2)cc1	none (no result: CHOP inh)
c1ccc(-c2ncc3c(ccc4ccccc43)n2)cc1	CHOP inh 80.0
COc1ccc(Cc2nc(C(=O)Nc3ccc(Cl)cc3)cs2)cc1	ANO1 block 100
O=C(c1cccc(Oc2c(Cl)cccc2[N+](=O)[O-])c1)N1CCOCC1	none (no result: CHOP inh)
Cc1ccc(C(=O)c2cc3c(cc2N)OCCO3)cc1	CHOP inh 73.4
Cn1cccc1/C=N/NC(=O)c1ccn[nH]1	none
CCOC(=O)Nc1ccc2c(c1)N(C(=O)CCN(C)C)c1ccccc1CC2	none (no result: CHOP inh)
CCOc1ccc(N(CC(=O)NCCc2ccc(C)cc2)S(=O)(=O)c2c(C)noc2C)cc1	none (no result: CHOP inh)
Cc1nn2cc(-c3ncc(C(F)(F)F)cc3Cl)cnc2c1Br	CHOP inh 74
COc1cc(C)ccc1OCCOc1c(C)cc(Cl)cc1Cl	none
CCCC(=O)NC(c1ccc(C)cc1)c1ccc2cccnc2c1O (centres undefined)	none (no result: CHOP inh)
O=C(c1ccc2c(c1)OCCO2)C1CCN(C(=O)Nc2ccccc2F)CC1	none (no result: CHOP inh)
CN(C(=O)CN1CCCCCC1)c1c(N)n(Cc2ccccc2)c(=O)[nH]c1=O	none (no result: CHOP inh, ANO1 block, Lipid droplet)
CCOC(=O)c1cc2c(OC)ccc(OC)c2n1CC(=O)c1ccccc1	none (no result: CHOP inh)
CCn1c(CNc2cccc(Cl)c2)nnc1SCC(=O)OC1CCCCC1	CHOP inh 72
O=C(Cn1c(=O)oc2cc(S(=O)(=O)N3CCCC3)ccc21)N1CCc2ccccc2C1	CHOP inh 85 (no result: Lipid droplet)
Cc1cccc(N2CCN(C(=S)Nc3ccc4nc(N5CCOCC5)cc(C)c4c3)CC2C)c1 (centres undefined)	CHOP inh 87.9
COCCNC(=O)c1cc(-c2ccc(-c3ccccc3)cc2)nc2ccccc12	none (no result: CHOP inh)
